Rows were chosen to be rich in hits. Some 2.1% of all compounds tested hit in one or more screens of this group.
m5-HT2A agonist: mouse HTR2A agonism via beta-arrestin recruitment; CHO-K1 mHTR2A beta-arrestin complementation, luminescence; percent of 30 µM serotonin response; activation, % at 7.6 µM; 360,000 tested, 0.66% active; AID 624169;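 active means activation above a run cutoff, the mean activation of all tested compounds plus 3 SD, cut at about 14% in these data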;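 further: 0% = plate median of compound wells and 100% = 30 µM serotonin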
APJ antagonist: APJ receptor antagonism; P35414; CHO-K1 APJ beta-arrestin complementation, luminescence; inhibition, % at 20 µM; 330,000 tested, 0.32% active;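 active means inhibition above about 40% at 20 µM, limit read from the data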;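 further: cells challenged with 10 nM apelin-13 agonist together with compound; plate controls were apelin-13 plus DMSO wells for no effect and DMSO wells lacking apelin-13 for full effect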
CXCR6 inh: blocks human CXCR6 beta-arrestin recruitment; O00574; CHO-K1 PathHunter CXCR6 beta-arrestin, luminescence; inhibition, % at 20 µM; 360,000 tested, 0.36% active; AID 602244; in the data active means inhibition above about 34%, passing the limit was not always enough;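 further: antagonist mode with CXCL16 agonist at 10 nM final; 0% = 10 nM CXCL16 with DMSO and 100% = unstimulated wells without agonist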
Target sequence (O00574 whole entry, looked up): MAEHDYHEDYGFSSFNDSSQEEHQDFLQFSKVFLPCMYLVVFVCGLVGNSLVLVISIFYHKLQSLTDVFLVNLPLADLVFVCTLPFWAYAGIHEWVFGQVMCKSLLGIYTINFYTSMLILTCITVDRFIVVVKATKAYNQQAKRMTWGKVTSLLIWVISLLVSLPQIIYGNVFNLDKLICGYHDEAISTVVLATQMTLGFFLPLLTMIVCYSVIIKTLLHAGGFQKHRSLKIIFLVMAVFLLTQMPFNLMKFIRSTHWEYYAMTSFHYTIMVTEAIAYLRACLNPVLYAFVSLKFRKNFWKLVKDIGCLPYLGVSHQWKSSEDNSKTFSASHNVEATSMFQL
EBI2 antag: blocks human EBI2 receptor beta-arrestin signaling. inhibition, % at 5 µM. 360,000 tested, 0.81% active. P32249. EBI2 beta-arrestin recruitment, luminescence, 7a,25-OHC stimulated; in the data active means inhibition above about 38%;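 further: enzyme fragment complementation signal reports receptor beta-arrestin coupling in cells; 0% = agonist plus DMSO wells and 100% = wells without agonist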
Target sequence (P32249 whole entry, looked up, the tested form may be a part): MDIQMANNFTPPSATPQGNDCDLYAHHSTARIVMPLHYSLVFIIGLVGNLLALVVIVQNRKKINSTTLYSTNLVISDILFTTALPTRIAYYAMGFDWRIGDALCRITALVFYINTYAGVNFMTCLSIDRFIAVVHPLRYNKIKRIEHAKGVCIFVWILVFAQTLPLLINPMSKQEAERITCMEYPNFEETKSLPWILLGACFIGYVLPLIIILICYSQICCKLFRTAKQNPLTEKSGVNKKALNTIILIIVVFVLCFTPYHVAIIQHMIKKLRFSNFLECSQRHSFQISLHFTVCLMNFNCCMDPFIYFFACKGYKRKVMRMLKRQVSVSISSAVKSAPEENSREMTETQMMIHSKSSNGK
APJ ag: activates the human apelin receptor APJ. CHO-K1 APJ PathHunter beta-arrestin, luminescence; 0% DMSO wells, 100% apelin. AID 2520. activation, % at 20 µM. 330,000 tested, 0.11% active;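 active means activation more than six SD over the plate average, tested at 20 µM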;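 further: 0% = DMSO alone and 100% = apelin-13 at 10 nM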
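Assay system – PathHunter CHO-K1 APJ (AGTRL-1) beta-arrestin reporter cells · Compound – one dose, 20 µM compound, 1% DMSO · Timing – compound 90 min 25 °C, reagent 1 h · Measured by – luminescence from split beta-galactosidase complementation, Galacton Star/Emerald II substrate · Measure – beta-arrestin recruitment to APJ as agonist activity, luminescent signal · Benchmarks – DMSO vs Apelin-13 10 nM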
CCR6 antag: antagonists of human CCR6 receptor. P51684. CHO-K1 CCR6 PathHunter beta-arrestin, luminescence, CCL20-stimulated. inhibition, % at 20 µM. 340,000 tested, 0.49% active;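 active means compounds whose inhibition of the agonist-driven luminescence signal at 20 µM reaches about 50%, limit read from the data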;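 further: cells stimulated with CCL20 at 14 nM final; plate controls were DMSO with CCL20 for no effect and DMSO without agonist for full effect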
CXCR6 antag conf: confirmation of human CXCR6 receptor antagonists; shares compounds with CXCR6 inh; CHO-K1 CXCR6 PathHunter beta-arrestin, luminescence; inhibition, % at 20 µM; 700 tested, 65% active; AID 602409;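 active means mean inhibition over four retests above 40%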;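 further: receptor stimulated with 10 nM CXCL16 agonist; beta-galactosidase fragment complementation upon beta-arrestin recruitment to receptor; plate controls were CXCL16 plus DMSO for no effect and DMSO without CXCL16 for full effect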
* = called active by the depositor; · = no result given.

SMILES	m5-HT2A agonist	APJ antagonist	CXCR6 inh	EBI2 antag	APJ ag	CCR6 antag	CXCR6 antag conf
C/C(=N\Nc1ccc(Cl)c(C(=O)O)c1)c1ccccn1	-3.3	6.7	4.2	4.0	-0.7	5.3	·
O=C(Nc1ccccc1Oc1ccccc1)[C@@H]1O[C@H](CO)[C@H](O)[C@H](O)[C@H]1O	-8.4	·	57.2*	14.5	·	·	70.9*
Cc1c(C(=O)N2CCN(CCc3ccccc3)CC2)oc2ccccc12	-3.7	16.0	2.5	18.5	-3.5	11.8	·
Cc1cc(C)c2c(=O)n(CC(=O)Nc3ccc(Cl)cc3)sc2n1	5.5	1.1	64.6*	7.9	5.6	11.1	10.4
Cc1cccc(NC(=O)CCC(=O)N/N=C/c2ccco2)c1	-4.1	17.5	78.3*	-4.3	-2.8	17.5	-2.6
COc1ccccc1NC(=O)CSc1nnc(Cc2cccs2)n1C	6.5	8.3	0.0	-3.9	-0.7	6.8	·
C[C@H]1CN([C@@H](C)CO)C(=O)CCCn2nncc2CO[C@@H]1CN(C)Cc1ccccc1C(F)(F)F	10.3	·	39.3*	-1.2	·	·	1.2
C[C@H](O)C#Cc1cnc2c(c1)C(=O)N([C@H](C)CO)C[C@@H](C)[C@@H](CN(C)Cc1ccc(-c3ccccc3)cc1)O2	-2.5	·	1.3	2.0	·	·	·
CCC(=O)OCCNc1cc(SCCC(=O)OC)c2nonc2c1[N+](=O)[O-]	4.1	19.9	58.5*	-12.2	-14.2	63.7*	58.9*
COc1ccc(CC(C)Nc2cccc(SC)c2)cc1 (stereo not drawn)	3.8	-9.5	-1.5	7.8	-1.0	18.3	·
COc1cc2nc(CN3CCN(S(=O)(=O)c4c(F)cccc4F)CC3)[nH]c(=O)c2cc1OC	0.3	6.6	0.5	35.9	-0.4	15.2	·
Cc1cccc(S(=O)(=O)N[C@@H]2CC[C@@H](CCNS(=O)(=O)c3ccccc3F)O[C@@H]2CO)c1	2.7	·	·	0.1	·	·	·
CCN(CC(=O)Nc1c(F)cccc1F)C(=O)/C=C/c1ccc(OCC#N)c(OC)c1	-2.5	1.3	-0.6	0.4	-4.6	2.0	·
COC(=O)c1cc(CSc2nc3ccc(C)cc3[nH]2)oc1C	-5.8	27.5	43.3*	23.3	-6.2	33.0	41.2*
COC(=O)c1ccc(CN(C(=O)N2CCN(C)CC2)S(=O)(=O)c2ccc(C)cc2)cc1	4.2	3.1	-11.0	-4.9	-3.9	2.8	·
COC(=O)c1ccc(CN2C(=O)NC3(CCCc4ccccc43)C2=O)o1 (stereo not drawn)	1.5	4.8	45.9*	-0.6	-0.6	31.1	-5.4
CCC(=O)OCCNc1cc(Sc2nccn2C)c2nonc2c1[N+](=O)[O-]	-2.8	·	102.0*	52.9*	·	111.6*	104.2*
CC(C#N)Sc1ccc(S(=O)(=O)N(C)C2CCCCC2)cn1 (stereo not drawn)	-7.7	5.7	-6.7	-4.2	-1.4	13.9	·
COc1cc(S(=O)(=O)N(Cc2ccco2)C2CCCC2)ccc1-n1cnnn1	0.2	11.8	8.9	7.5	-4.4	-6.8	·
Cc1[nH]n2c(=O)cc(-c3ccc([N+](=O)[O-])cc3)nc2c1-c1ccccc1	-11.9	16.9	58.7*	8.2	-2.5	·	52.2*
Cc1ccc(NC(=O)c2cc(N3C(=O)C=CC3=O)ccc2N2CCOCC2)cc1Cl	-4.7	·	60.0*	-3.1	·	97.1*	38.3
CCOc1ccc(S(=O)(=O)N2CCN(C(=O)c3ccc(C)c(S(=O)(=O)N4CCOCC4)c3)CC2)cc1	3.0	-7.6	-11.2	-1.1	1.0	2.8	·
CCN(CC(=O)Nc1c(F)cccc1F)C(=O)c1ccc2c(c1)OCO2	-1.3	-65.3	1.7	-3.1	-3.4	4.0	·
CC(C)(C)NC(=O)NC(=O)COC(=O)c1c(F)cccc1Cl	1.1	4.4	40.3*	14.2	-0.6	8.8	5.8
COC(=O)c1cc(=O)n(Cc2cccs2)c(=Nc2ccccc2)s1	-0.5	2.2	6.5	24.7	-5.0	16.2	·
SMILES	m5-HT2A agonist	APJ antagonist	CXCR6 inh	EBI2 antag	APJ ag	CCR6 antag	CXCR6 antag conf
CC(=O)N1CCN(C(=O)COc2ccc(Br)cc2)CC1	10.7	10.8	-3.0	43.1	-1.8	-13.6	·
N=C1SCC(=O)N1c1ncc(Cc2ccccc2Cl)s1	-4.5	·	50.6*	-8.1	·	·	58.3*
Brc1cccc(OCCCNC2CCCC2)c1	-3.9	-9.6	6.1	-3.3	-3.4	5.5	·
Cc1ccc(Nc2cc(C(=O)NCCCN3CCOCC3)c3ccccc3n2)cc1C	-4.0	11.0	-1.1	-0.8	-0.2	14.3	·
Cc1ccc(N2CC(NC(=O)N3CCN(C(=O)c4ccco4)CC3)CC2=O)cc1 (stereo not drawn)	5.2	5.5	-3.0	39.1	-1.9	11.8	·
Fc1ccccc1NC(=S)NNc1ncc(C(F)(F)F)cc1Cl	-3.3	37.2	50.3*	9.0	3.3	68.2*	38.4
CN1C(=O)/C(=N/OC(=O)c2ccccc2)c2ccccc21	1.3	31.1	40.0*	-8.9	-4.0	43.7	34.8
O=S(=O)(NC(=S)c1ccccc1)c1ccc(F)cc1	2.0	26.5	75.6*	1.0	-0.9	-8.6	-0.2
CC(=O)Nc1ccc(S(=O)(=O)NC2C3(C)CCC(C3)C2(C)C)cc1 (stereo not drawn)	2.5	-3.5	-3.1	-9.7	0.7	2.5	·
O=C(Nc1ccc(N2CCOCC2)cc1)C1CC1	-0.2	-10.6	-7.0	-7.1	-2.7	-12.7	·
Cc1ccc(C2C(C#N)=C(N)Oc3n[nH]c(-c4cccs4)c32)cc1 (stereo not drawn)	-1.9	-9.3	-0.5	-4.5	0.9	19.6	·
COc1ccc(-c2noc(C3CCCN(C(=O)Nc4ccccc4)C3)n2)cc1 (stereo not drawn)	-2.5	-16.3	-9.1	-3.6	-2.5	3.8	·
CN(CC(=O)Nc1ccc(F)cc1)C(=O)COC(=O)CN1C(=O)NC2(CCCC2)C1=O	-11.5	7.6	46.4*	-13.0	1.1	2.6	16.5
CN1c2ccc([N+](=O)[O-])cc2N(C)C1(C)c1ccccc1 (stereo not drawn)	-5.7	28.3	42.7*	16.9	-8.6	54.2*	38.1
COC(=O)[C@@]1(C)[C@H]2C(=O)N(C)C(=O)[C@H]2[C@H]2CN=C(SC)N21	-2.4	·	4.4	-1.0	·	-1.6	·
CNc1cnn(-c2ccc(C)cc2)c(=O)c1Cl	-2.8	-7.0	56.1*	0.6	0.1	0.8	1.7
FC(F)(F)c1cnc(NNC(=S)Nc2ccccc2)c(Cl)c1	-17.0	·	73.1*	27.6	·	·	73.6*
CCCCC(=O)NC(=S)NNC(=O)c1ccc(OC)cc1	-4.9	39.8	46.5*	4.7	-2.3	69.0*	48.1*
Brc1ccc(Nc2nc(-c3cccnc3)cs2)cc1	-7.1	1.7	5.0	28.1	-2.8	0.8	·
CCOc1ccc(NC(=O)Cn2sc3nc(C)cc(C)c3c2=O)cc1	-0.3	-30.0	38.1*	16.4	-0.3	28.7	35.0
O=C(CSc1nnc(-c2ccco2)n1-c1ccccc1)N1CCOCC1	-0.5	6.6	63.4*	-1.9	-5.7	3.9	12.0
